The text below walks through data of ChEMBL document CHEMBL1138251, “Synthesis and evaluation of antiparasitic activities of new 4-[5-(4-phenoxyphenyl)-2H-pyrazol-3-yl]morpholine derivatives” (J Med Chem, 2007).

One may read the IC50 as the concentration that gives 50% inhibition. Lower therefore signals greater potency in that assay.

One experiment deals with Leishmania donovani. Nature of the experiment: Antiparasitic activity against Leishmania donovani MHOM-ET-67/L82 in amastigotes stage. The experiment is classed as functional, organism-based. In a few lines:
(§1)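 Microplate assay at pH 7.4. Organisms: L. donovani MHOM-ET-67/L82, T. b. rhodesiense STIB900, T. cruzi Tulahuen C4. Cytotoxicity used rat skeletal myoblast L-6 cells. Compounds were tested in duplicate at […], and actives were retested in duplicate down to 3.5 nM. IC50 was taken from sigmoidal inhibition curves. Reference standards: miltefosine (L. donovani), melarsoprol (T. b. rhodesiense), benznidazole (T. cruzi), podophyllotoxin (L-6).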

The next experiment deals with L6. Nature of the experiment: Cytotoxicity against rat L6 cells. In kind it is cell-based.
Experiment [1] deals with Trypanosoma brucei rhodesiense. Nature of the experiment: Antiparasitic activity against Trypanosoma brucei rhodesiense STIB900 in blood. In kind it is functional, organism-based. In a few lines:
as §1

Experiment [2] concerns Trypanosoma brucei rhodesiense. Kind of experiment: Antiparasitic activity against Trypanosoma brucei rhodesiense STIB900 in procyclic stage. The experiment is classed as functional, organism-based.
The test system of a further experiment is Trypanosoma cruzi. Nature of the experiment: Antiparasitic activity against Trypanosoma cruzi Tulahuen C4 in amastigotes stage.
In the next experiment the test system is Plasmodium falciparum. Nature of the experiment: Antiparasitic activity against chloroquine, pyrimethamine-resistant Plasmodium falciparum K1 erythrocyte stage.

`CCc1ccc(C(=O)CC(=O)C2CCOCC2)cc1`: the IC50 in the experiment on Leishmania donovani is 9.8 µM; with L6, 202 µM; in experiment [1] it was 20.9 µM; in experiment [2], 3.4 µM; with Trypanosoma cruzi, 54.9 µM; in the experiment on Plasmodium falciparum, over 19 µM.

Regarding `O=C(CC(=O)c1ccc(Oc2ccccc2)cc1)CN1CCOCC1`, the IC50 with Leishmania donovani is 5.2 µM; in the experiment on L6, 112 µM; in experiment [1] it was 18.9 µM; in experiment [2], 1 µM; in the experiment with Trypanosoma cruzi, 20.6 µM; in the experiment on Plasmodium falciparum it was over 15 µM.

For the molecule `Nc1ccc(Oc2ccc(-c3cc(N4CCOCC4)[nH]n3)cc2)cc1`, the IC50 in the experiment with Leishmania donovani was 20.3 µM; with L6 it was over 267 µM; in experiment [1], 17.7 µM; in experiment [2] it was over 267 µM; in the experiment with Trypanosoma cruzi, over 89 µM; in the experiment with Plasmodium falciparum, over 14 µM.

As to `Nc1ccc(-n2nc(-c3ccc(Oc4ccccc4)cc3)cc2N2CCOCC2)cc1`, the IC50 worked out at 10.5 µM with Leishmania donovani; 61.6 µM in the experiment on L6; 10.3 µM in experiment [1]; 61.7 µM in experiment [2]; 22 µM with Trypanosoma cruzi; 6.5 µM in the experiment with Plasmodium falciparum.

For the molecule `c1ccc(Oc2ccc(-c3cc(N4CCNCC4)[nH]n3)cc2)cc1`, the IC50 with Leishmania donovani stood at 25.8 µM; in the experiment with L6 it was 18 µM; in experiment [1] it was 1.1 µM; in experiment [2], 4.7 µM; with Trypanosoma cruzi it was 9.5 µM; in the experiment with Plasmodium falciparum, 6.6 µM.

As to `CCc1ccc(-c2cc(C3CCOCC3)[nH]n2)cc1`, the IC50 with Leishmania donovani was 15.1 µM; in the experiment on L6 it was 165 µM; in experiment [1], 28.6 µM; in experiment [2], 7.8 µM; with Trypanosoma cruzi, 114 µM; with Plasmodium falciparum it was over 19 µM.

For `c1ccc(Oc2ccc(-c3cc(C4CCOCC4)[nH]n3)cc2)cc1`, the IC50 in the experiment with Leishmania donovani is 6.4 µM; in the experiment on L6, 89.6 µM; in experiment [1], 3.2 µM; in experiment [2], 43 µM; in the experiment with Trypanosoma cruzi it was 59 µM; in the experiment on Plasmodium falciparum it was over 15 µM.

On to `O=[N+]([O-])c1ccc(Oc2ccc(-c3cc(N4CCOCC4)[nH]n3)cc2)cc1`, for which the IC50 in the experiment with Leishmania donovani was 22.3 µM; in the experiment with L6, over 245 µM; in experiment [1], 4.4 µM; in experiment [2] it was 93.4 µM; in the experiment on Trypanosoma cruzi it was over 81 µM; in the experiment with Plasmodium falciparum, over 13 µM.

With `CSC(=CC(=O)c1ccc([N+](=O)[O-])cc1)SC`, the IC50 in the experiment on Leishmania donovani is 20.2 µM; in the experiment with L6, 40.5 µM; in experiment [1] it was 224 µM; in experiment [2] it was over 334 µM; with Trypanosoma cruzi, 54.6 µM; with Plasmodium falciparum, over 18 µM.

As for `CSC(=CC(=O)c1ccc(Oc2ccccc2)cc1)SC`, the IC50 with Leishmania donovani is 9.7 µM; with L6, 34.5 µM; in experiment [1], 51.4 µM; in experiment [2] it was 16.6 µM; in the experiment on Trypanosoma cruzi it was 24.4 µM; in the experiment on Plasmodium falciparum, over 15 µM.

Regarding `c1ccc(Oc2ccc(-c3cc(N4CCOCC4)[nH]n3)cc2)cc1`, the IC50 is 8 µM in the experiment with Leishmania donovani; 61.6 µM in the experiment on L6; 1 µM in experiment [1]; 40.7 µM in experiment [2]; 52 µM in the experiment on Trypanosoma cruzi; over 15 µM in the experiment with Plasmodium falciparum.

As for `c1ccc(Oc2ccc(-c3cc(N4CCOCC4)on3)cc2)cc1`, the IC50 in the experiment on Leishmania donovani worked out at 12.7 µM; in the experiment on L6, 172 µM; in experiment [1], 5.9 µM; in experiment [2], 75.2 µM; in the experiment on Trypanosoma cruzi, 46.5 µM; in the experiment on Plasmodium falciparum, 10.5 µM.

Consider `O=[N+]([O-])c1ccc(-n2nc(-c3ccc(Oc4ccccc4)cc3)cc2N2CCOCC2)cc1`, for which the IC50 is 4.8 µM with Leishmania donovani; over 203 µM in the experiment on L6; 28.8 µM in experiment [1]; over 203 µM in experiment [2]; over 67 µM in the experiment with Trypanosoma cruzi; 3.7 µM with Plasmodium falciparum.

As to `CC(C)(C)OC(=O)N1CCN(c2cc(-c3ccc(Oc4ccccc4)cc3)n[nH]2)CC1`, the IC50 in the experiment on Leishmania donovani was 2.3 µM; with L6 it was 30 µM; in experiment [1], 2.9 µM; in experiment [2], 17.6 µM; in the experiment on Trypanosoma cruzi, 12.8 µM; in the experiment with Plasmodium falciparum, 8.1 µM.

Consider `c1ccc(Oc2ccc(-c3cc(CN4CCOCC4)[nH]n3)cc2)cc1`, for which the IC50 was 15.6 µM with Leishmania donovani; 150 µM in the experiment with L6; 4.1 µM in experiment [1]; 54.9 µM in experiment [2]; 45.3 µM in the experiment on Trypanosoma cruzi; over 14 µM with Plasmodium falciparum.

As for `O=C(CC(=O)C1CCOCC1)c1ccc(Oc2ccccc2)cc1`, the IC50 is 4.6 µM with Leishmania donovani; 231 µM with L6; 25.8 µM in experiment [1]; 1.8 µM in experiment [2]; 54.6 µM in the experiment with Trypanosoma cruzi; over 15 µM in the experiment on Plasmodium falciparum.

With `CSC(=CC(=O)c1ccc(Oc2ccc([N+](=O)[O-])cc2)cc1)SC`, the IC50 was 5.7 µM in the experiment on Leishmania donovani; 156 µM in the experiment with L6; 45.9 µM in experiment [1]; over 249 µM in experiment [2]; over 83 µM in the experiment with Trypanosoma cruzi; over 13 µM in the experiment on Plasmodium falciparum.

The molecule `O=C(Cn1ccnc1[N+](=O)[O-])NCc1ccccc1` [BENZNIDAZOLE] gave an IC50 with Trypanosoma cruzi of 2.13 µM.

In the case of `Nc1nc(N)nc(Nc2ccc([As]3SCC(CO)S3)cc2)n1` (stereo unspecified) [MELARSOPROL], the IC50 was 0.01 µM in experiment [1] and 0.13 µM in experiment [2].

`CCCCCCCCCCCCCCCCOP(=O)([O-])OCC[N+](C)(C)C` [MILTEFOSINE]: the IC50 with Leishmania donovani is 0.26 µM.
